The text below walks through data of ChEMBL document CHEMBL1144480, “Study on the substituents' effects of a series of synthetic chalcones against the yeast Candida albicans” (2007).

Converted amounts (≈) assume the structure as drawn. The source made the active and inactive calls. No cut-off for these calls is given here.

In general, MIC refers to the least concentration at which growth counts as inhibited.

Test [1] has as its system Candida albicans. Put plainly: Antifungal activity against Candida albicans Berhaut 62I after 24 hrs. The class given is functional. The procedure, abridged:
(§1)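 Serial dilutions of each chalcone in meat-pepton broth in tubes; inoculum 10⁵ cells/ml; 37 °C, 24 h. MIC taken as the lowest dilution with no visible growth against inoculated drug-free broth. Tubes without visible growth streaked onto meat-pepton agar, 37 °C, 24 h, and checked for growth.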

The test system of test [2] is Candida albicans. As to the kind of experiment: Antifungal activity against Candida albicans Berhaut 62I in meat-pepton broth. The class given is functional. The procedure, abridged: as §1
The subject of test [3] is Candida albicans. Put plainly: Growth inhibition of Candida albicans Berhaut 62I by agar cup method. The class given is functional. A digest of the protocol:
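Each well received 100 µl of sample dissolved in 96% EtOH. Pre-diffusion at 4 °C for 2 h, then 37 °C for 48 h. Read-out was inhibitory zone diameter, with ≥15 mm initially counted as active. Pure solvent served as control.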

In test [4] the test system is Candida albicans. Put plainly: Antifungal activity against Candida albicans Berhaut 62I at 2000 ug/ml. The class given is functional, organism-based.
Setting [5] is: Candida albicans, Berhaut 62I, read-out: MIC.

`COc1ccc(/C=C/C(=O)c2ccc(Cl)cc2)cc1O`: the MIC in test [1] and in test [2] (setting [5]) was 500 µg/mL (≈ 1730 µM) in each case. Also, the “inhibition zone (IZ)” value in test [3] came out at 0 mm.
With `CC(=O)Nc1ccc(/C=C/C(=O)c2ccccc2)cc1`, the MIC in test [1] and in test [2] (setting [5]) was 500 µg/mL (≈ 1880 µM) each time. The “inhibition zone (IZ)” value in test [3] was determined as 0 mm.
Turning to `COc1cc(C(=O)/C=C/c2ccc(Cl)cc2)cc(OC)c1OC`, the MIC in test [1] and in test [2] (setting [5]) was 500 µg/mL (≈ 1500 µM) each time. For the same compound, in test [3], the “inhibition zone (IZ)” value is 0 mm.
Regarding `COc1cccc(/C=C/C(=O)c2ccccc2)c1O`, the MIC in test [1] and in test [2] (setting [5]) was 62.5 µg/mL (≈ 246 µM) throughout. For the same compound, the “inhibition zone (IZ)” value in test [3] came out at 12 mm.
As for `O=C(/C=C/c1ccc2c(c1)OCO2)c1ccc(Cl)cc1`, the MIC in test [1] came to 500 µg/mL (≈ 1740 µM); in test [2] (setting [5]), 62.5 µg/mL (≈ 218 µM). Further, the “inhibition zone (IZ)” value in test [3] is on record as 0 mm.
For `O=C(/C=C/c1ccccc1O)c1ccccc1`, the MIC in test [1] and in test [2] (setting [5]) was 31.2 µg/mL (≈ 139 µM) throughout. Further, in test [3], the “inhibition zone (IZ)” value is listed as 21 mm.
With `O=C(/C=C/C=C/c1ccccc1)/C=C/C=C/c1ccccc1`, the result in test [4] was inactive.
On to `O=C(/C=C/c1ccc(O)c(O)c1)c1ccccc1`, for which the minimal inhibitory concentration (MIC) in test [1] and in test [2] (setting [5]) was 62.5 µg/mL (≈ 260 µM) each time. For the same compound, the “inhibition zone (IZ)” value in test [3] was found to be 15 mm.
For the compound `COc1ccc(/C=C/C(=O)c2ccc(Cl)cc2)cc1OC`, the MIC in test [1] stood at 500 µg/mL (≈ 1650 µM); in test [2] it was 62.5 µg/mL (≈ 206 µM); in test [2] (setting [5]), 62.5 µg/mL (≈ 206 µM). For the same compound, the “inhibition zone (IZ)” value in test [3] turned out to be 0 mm.
For the compound `COc1cc(C(=O)/C=C/c2ccc(C#N)cc2)cc(OC)c1OC`, the MIC in test [1] and in test [2] (setting [5]) was 500 µg/mL (≈ 1550 µM) each time. For the same compound, the “inhibition zone (IZ)” value in test [3] is reported as 0 mm.
Consider `COc1ccc(/C=C/C(=O)c2ccccc2)cc1` [4-METHOXY CHALCONE], for which the MIC in test [1] and in test [2] (setting [5]) was 500 µg/mL (≈ 2100 µM) each time. For the same compound, the “inhibition zone (IZ)” value in test [3] worked out at 0 mm.
For `COc1cc(C(=O)/C=C/c2ccc(C)cc2)cc(OC)c1OC`, the MIC in test [1] and in test [2] (setting [5]) was 500 µg/mL (≈ 1600 µM) each time. For the same compound, the “inhibition zone (IZ)” value in test [3] is 0 mm.
For `COc1cc(C(=O)/C=C/c2ccc(N(C)C)cc2)cc(OC)c1OC`, the MIC in test [1] and in test [2] (setting [5]) was 500 µg/mL (≈ 1460 µM) in each case. For the same compound, the “inhibition zone (IZ)” value in test [3] turned out to be 0 mm.
As for `O=C(/C=C/c1ccccc1)c1ccc(Cl)cc1`, the MIC in test [1] and in test [2] (setting [5]) was 500 µg/mL (≈ 2060 µM) each time. Moreover, the “inhibition zone (IZ)” value in test [3] is listed as 0 mm.
On to `COc1ccc(/C=C/C(=O)c2cc(OC)c(OC)c(OC)c2)cc1`, for which the MIC in test [1] and in test [2] (setting [5]) was 500 µg/mL (≈ 1520 µM) in each case. Besides, in test [3], the “inhibition zone (IZ)” value worked out at 0 mm.
With `O=C(/C=C/c1ccccc1O)c1ccc(Cl)cc1`, the MIC in test [1] and in test [2] (setting [5]) was 62.5 µg/mL (≈ 242 µM) in each case. Besides, in test [3], the “inhibition zone (IZ)” value was 16 mm.
As for `O=C(/C=C/c1cccc(O)c1)c1ccc(Cl)cc1`, the MIC in test [1] and in test [2] (setting [5]) was 125 µg/mL (≈ 483 µM) each time. Also, the “inhibition zone (IZ)” value in test [3] turned out to be 20 mm.
With `Cc1ccc(/C=C/C(=O)c2ccccc2)cc1`, the MIC in test [1] and in test [2] (setting [5]) was 500 µg/mL (≈ 2250 µM) in each case. Besides, the “inhibition zone (IZ)” value in test [3] is listed as 0 mm.
`Cc1ccc(/C=C/C(=O)c2ccc(Cl)cc2)cc1`: the MIC in test [1] and in test [2] (setting [5]) was 500 µg/mL (≈ 1950 µM) in each case. The “inhibition zone (IZ)” value in test [3] amounted to 0 mm.
Consider `N#Cc1ccc(/C=C/C(=O)c2ccccc2)cc1`, for which the MIC in test [1] and in test [2] (setting [5]) was 250 µg/mL (≈ 1070 µM) in each case. Further, the “inhibition zone (IZ)” value in test [3] turned out to be 17 mm.
On to `COc1cc(C(=O)/C=C/c2ccccc2)cc(OC)c1OC`, for which the MIC in test [1] and in test [2] (setting [5]) was 500 µg/mL (≈ 1680 µM) throughout. For the same compound, in test [3], the “inhibition zone (IZ)” value was found to be 0 mm.
As for `O=C(/C=C/c1ccc([N+](=O)[O-])cc1)c1ccccc1`, the MIC in test [1] and in test [2] (setting [5]) was 250 µg/mL (≈ 987 µM) in each case. Besides, the “inhibition zone (IZ)” value in test [3] is 17 mm.
Regarding `O=C(/C=C/c1ccc(O)c(O)c1)c1ccc(Cl)cc1`, the MIC in test [1] and in test [2] (setting [5]) was 62.5 µg/mL (≈ 228 µM) in each case. In addition, in test [3], the “inhibition zone (IZ)” value is on record as 14 mm.
On to `O=C(/C=C/c1ccccc1)/C=C/c1ccccc1`, for which, in test [4], the outcome was inactive.
With `COc1cc(/C=C/C(=O)c2ccc(Cl)cc2)cc(OC)c1O`, the figures for the MIC in test [1] and in test [2] (setting [5]) were 125 µg/mL (≈ 392 µM) and 62.5 µg/mL (≈ 196 µM), respectively. Also, the “inhibition zone (IZ)” value in test [3] amounted to 15 mm.
Consider `O=C(/C=C/c1ccc(O)cc1)c1ccc(Cl)cc1`, for which the MIC in test [1] and in test [2] (setting [5]) was 62.5 µg/mL (≈ 242 µM) throughout. Further, the “inhibition zone (IZ)” value in test [3] came to 21 mm.
For `COc1cccc(/C=C/C(=O)c2ccc(Cl)cc2)c1O`, the MIC in test [1] and in test [2] (setting [5]) was 500 µg/mL (≈ 1730 µM) throughout. The “inhibition zone (IZ)” value in test [3] was determined as 0 mm.
For `O=C(/C=C/c1cccc(O)c1)c1ccccc1` [3-HYDROXY CHALCONE], the MIC in test [1] and in test [2] (setting [5]) was 250 µg/mL (≈ 1110 µM) in each case. Besides, in test [3], the “inhibition zone (IZ)” value was 17 mm.
`O=C(/C=C/c1ccccc1)c1ccccc1` [CHALCONE]: the MIC in test [1] and in test [2] (setting [5]) was 125 µg/mL (≈ 600 µM) each time. Besides, the “inhibition zone (IZ)” value in test [3] is recorded as 30 mm.
On to `COc1cccc(/C=C/C(=O)c2cc(OC)c(OC)c(OC)c2)c1`, for which the minimum inhibitory concentration (MIC) in test [2] (setting [5]) was found to be 62.5 µg/mL (≈ 190 µM).
On to `COc1cc(/C=C/C(=O)c2ccc(Cl)cc2)cc(OC)c1OC`, for which the MIC in test [1] stood at 500 µg/mL (≈ 1500 µM); in test [2] (setting [5]), 62.5 µg/mL (≈ 188 µM). Also, the “inhibition zone (IZ)” value in test [3] stood at 0 mm.
Turning to `COc1cc(/C=C/C(=O)c2ccc(Cl)cc2)ccc1O`, the results for the MIC in test [1] and in test [2] (setting [5]) were 250 µg/mL (≈ 866 µM) and 62.5 µg/mL (≈ 216 µM), respectively. Also, the “inhibition zone (IZ)” value in test [3] came out at 19 mm.
As for `COc1cc(C(=O)/C=C/c2ccc(NC(C)=O)cc2)cc(OC)c1OC`, the MIC in test [1] and in test [2] (setting [5]) was 500 µg/mL (≈ 1410 µM) throughout. In test [3], the “inhibition zone (IZ)” value is 0 mm.
`COc1ccc(/C=C/C(=O)c2ccccc2)cc1O`: the MIC in test [1] and in test [2] (setting [5]) was 500 µg/mL (≈ 1970 µM) in each case. The “inhibition zone (IZ)” value in test [3] is reported as 0 mm.
Turning to `O=C(/C=C/c1ccc2c(c1)OCO2)c1ccccc1`, the minimal inhibitory concentration (MIC) in test [2] (setting [5]) is 62.5 µg/mL (≈ 248 µM).
For `O=C(/C=C/c1ccc(O)cc1)c1ccccc1` [4-HYDROXYCHALCONE], the minimal inhibitory concentration (MIC) in test [1] and in test [2] (setting [5]) was 62.5 µg/mL (≈ 279 µM) throughout. For the same compound, in test [3], the “inhibition zone (IZ)” value came to 15 mm.
With `CN(C)c1ccc(/C=C/C(=O)c2ccccc2)cc1`, the MIC in test [1] and in test [2] (setting [5]) was 500 µg/mL (≈ 1990 µM) each time. In addition, the “inhibition zone (IZ)” value in test [3] came out at 0 mm.
As to `O=C(/C=C/c1ccc([N+](=O)[O-])cc1)c1ccc(Cl)cc1`, the MIC in test [1] and in test [2] (setting [5]) was 250 µg/mL (≈ 869 µM) each time. Further, the “inhibition zone (IZ)” value in test [3] worked out at 15 mm.
Consider `O=C(/C=C/C=C/c1ccccc1)c1ccccc1`, for which the result in test [4] was inactive.
Regarding `O=C(/C=C/c1ccc(Cl)cc1)c1ccccc1` [4-CHLORO CHALCONE], the MIC in test [1] and in test [2] (setting [5]) was 500 µg/mL (≈ 2060 µM) in each case. Further, the “inhibition zone (IZ)” value in test [3] was 0 mm.
Regarding `N#Cc1ccc(/C=C/C(=O)c2ccc(Cl)cc2)cc1`, the MIC in test [1] and in test [2] (setting [5]) was 250 µg/mL (≈ 934 µM) each time. Also, the “inhibition zone (IZ)” value in test [3] is on record as 23 mm.
For `COc1cccc(/C=C/C(=O)c2ccc(Cl)cc2)c1`, the MIC was determined as 500 µg/mL (≈ 1830 µM) in test [1] and 62.5 µg/mL (≈ 229 µM) in test [2] (setting [5]). Also, in test [3], the “inhibition zone (IZ)” value came out at 15 mm.
Regarding `COc1ccc(/C=C/C(=O)c2ccc(Cl)cc2)cc1`, the MIC in test [1] and in test [2] (setting [5]) was 500 µg/mL (≈ 1830 µM) in each case. Also, the “inhibition zone (IZ)” value in test [3] was determined as 0 mm.
Regarding `CC(=O)Nc1ccc(/C=C/C(=O)c2ccc(Cl)cc2)cc1`, the MIC in test [1] and in test [2] (setting [5]) was 500 µg/mL (≈ 1670 µM) in each case. In addition, the “inhibition zone (IZ)” value in test [3] is given as 0 mm.
Regarding `O=C(/C=C/c1ccc(Cl)cc1)c1ccc(Cl)cc1` [4',4-DICHLOROCHALCONE], the MIC in test [1] and in test [2] (setting [5]) was 500 µg/mL (≈ 1800 µM) in each case. Besides, the “inhibition zone (IZ)” value in test [3] is 0 mm.
As for `CN(C)c1ccc(/C=C/C(=O)c2ccc(Cl)cc2)cc1`, the MIC in test [1] and in test [2] (setting [5]) was 500 µg/mL (≈ 1750 µM) throughout. In test [3], the “inhibition zone (IZ)” value was found to be 0 mm.
